NS3 helicase inh – inhibitors of Hepatitis C virus NS3 helicase. actives 0.56% (n = 290,000). AID 1800. inhibition, % at 10.9 µM. NS3 helicase DNA unwinding, Cy5 molecular beacon fluorescence;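 active = inhibition above the mean of all tested compounds plus 3 SD, set per campaign, cut at about 35% in these data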;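 also: 0% = DMSO wells and 100% = thioflavine S control wells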
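assay system = NS3 helicase fragment of HCV | buffer or medium = MOPS pH 6.5, MgCl2, DTT, Tween20, BSA | timing = 60 min unwinding reaction at 25 °C after ATP addition | signal = Cy5 beacon fluorescence read at start and 1 h | read-out basis = % inhibition of unwinding | control set = low DMSO, high thioflavine S at 110 µM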
EBNA-1 inhibitor – blocks EBNA-1 binding to DNA | EBNA-1 DNA binding, fluorescence polarization | inhibition, % at 14.8 µM | actives 0.34% (n = 300,000); in the data active = inhibition above about 28%
ZTA counter – ZTA (EBV) inhibition in EBNA-1 counter-screen; actives 0.15% (n = 320,000); AID 2234; inhibition, % at 11 µM; ZTA-DNA binding, fluorescence polarization; in the data active = inhibition above about 33%
Target sequence (P03206 whole entry, looked up): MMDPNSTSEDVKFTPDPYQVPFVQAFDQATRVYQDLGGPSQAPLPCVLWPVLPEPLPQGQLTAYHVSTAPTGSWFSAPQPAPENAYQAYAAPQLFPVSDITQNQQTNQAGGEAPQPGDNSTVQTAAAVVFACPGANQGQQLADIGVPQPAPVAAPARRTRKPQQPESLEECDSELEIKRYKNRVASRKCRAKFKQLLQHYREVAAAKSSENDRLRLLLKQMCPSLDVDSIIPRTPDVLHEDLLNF
ALR inh – blocks human ALR sulfhydryl oxidase activity; purified ALR, DTT oxidation, H2O2 HRP-luminol luminescence; inhibition, % (test concentration not listed); actives 3.8% (n = 290,000); AID 485317;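 active = mean replicate inhibition above about 79%, with every replicate also reaching it, limit read from the data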
Target sequence (P55789 whole entry, looked up): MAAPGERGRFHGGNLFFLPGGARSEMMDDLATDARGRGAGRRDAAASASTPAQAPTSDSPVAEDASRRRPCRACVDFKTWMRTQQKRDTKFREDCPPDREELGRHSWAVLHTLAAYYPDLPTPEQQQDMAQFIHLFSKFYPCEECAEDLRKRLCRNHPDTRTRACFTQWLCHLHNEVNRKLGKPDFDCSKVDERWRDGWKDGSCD
core dimer inh – HCV core protein dimerization inhibition; inhibition, % at 5 µM; TR-FRET GST/Flag-core106 dimerization, 1536-well; actives 0.33% (n = 300,000); AID 1899;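 active = inhibition above the mean of all tested compounds plus 3 SD, set per screening campaign, cut at about 45% in these data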
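Assay system: tagged HCV core106 pair (GST and Flag); medium: KF-containing HEPES buffer, pH 7.45, DTT, CHAPS, BSA; also added: Eu donor and XL665 acceptor anti-tag antibodies; dosing: 5 µM single dose; timing: compound-protein-antibody incubation 4 h at 22.5 °C; signal: TR-FRET 671 and 617 nm emission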
PfM18AAP inh-1 – PfM18AAP enzyme inhibition; recombinant PfM18AAP, H-Glu-NHMec fluorogenic cleavage; inhibition, % at 7.35 µM; actives 1.2% (n = 290,000); AID 1822;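 active = inhibition above the campaign mean inhibition over all tested compounds plus 3 SD, cut at about 28% in these data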;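 also: 0% = plate median of test compound wells and 100% = 2 mM ZnCl2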
PfM18AAP inh-2 – PfM18AAP inhibition, confirmation; actives 28% (n = 2,400); inhibition, % at 7.35 µM; shares compounds with PfM18AAP inh-1; recombinant PfM18AAP, H-Glu-NHMec fluorogenic cleavage; AID 2170;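 active = mean inhibition over replicate wells above the hit cutoff set for the earlier primary screen, cut at about 29% in these data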;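 also: 0% = median of test compound wells and 100% = 2 mM ZnCl2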
CTSL1 counter – counter-screen for PFM18AAP inhibitors: confirmation of human cathepsin L inhibitors; shares compounds with PfM18AAP inh-1; purified cathepsin L1, Z-Leu-Arg-MCA fluorescence; inhibition, % at 5.96 µM; 2,400 tested, under 10 active;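 active = average inhibition across replicates above the hit cutoff set in the earlier primary screen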;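 also: 0% = median of test compound wells and 100% = Z-Phe-Ala-diazomethylketone 1 µM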
* = called active by the depositor. In the library only some 5.2% were active in any assay of this set; here they are far more common.

What do the screens show for `CCN(CC)C(=O)CSc1nc2cc3c(cc2c(=O)n1Cc1ccc2c(c1)OCO2)OCO3`?
NS3 helicase inh: -1; EBNA-1 inhibitor: 2; ZTA counter: 6; ALR inh: -4; core dimer inh: 4; PfM18AAP inh-1: -4

What do the screens show for `O=C(C[n+]1ccccc1)N/N=C/c1ccc(Br)cc1`?
ZTA counter: 5; ALR inh: -1

How did CCOc1ccc2c(c1)-c1c(ssc1=S)C(C)(C)N2C do in these assays?
NS3 helicase inh: -2; EBNA-1 inhibitor: -4; ZTA counter: -13; ALR inh: 46; core dimer inh: -8; PfM18AAP inh-1: 33*; PfM18AAP inh-2: -25; CTSL1 counter: -2

How did Cc1cc(N2CCCC2)ccc1/C=N/n1cnnc1 do in these assays?
NS3 helicase inh: 7; EBNA-1 inhibitor: 5; ZTA counter: -2; ALR inh: 47; core dimer inh: -2; PfM18AAP inh-1: 32*; PfM18AAP inh-2: 3; CTSL1 counter: 2

Results for CCOC(=O)/C(=C\C=C1/Sc2ccccc2N1CC)C(C)=O ?
NS3 helicase inh: 14; EBNA-1 inhibitor: 5; ZTA counter: 4; ALR inh: 66; core dimer inh: -14; PfM18AAP inh-1: 45*; PfM18AAP inh-2: -20; CTSL1 counter: 8

Results for CCN(CC)CCN1C(=O)C(O)=C(C(=O)c2cc3cccc(OC)c3o2)C1c1cccs1 (centres undefined) ?
NS3 helicase inh: 2; EBNA-1 inhibitor: 0; ZTA counter: -8; ALR inh: -16; core dimer inh: 3; PfM18AAP inh-1: 5

How did COCCN1C=C(C(=O)OC)C(c2ccc3c(c2)OCO3)C(C(=O)OC)=C1 do in these assays?
NS3 helicase inh: -8; EBNA-1 inhibitor: -6; ZTA counter: 4; ALR inh: -2; core dimer inh: -2; PfM18AAP inh-1: 38*; PfM18AAP inh-2: -6; CTSL1 counter: 0

How did CC1=C(C(=O)O)N2C(=O)C(NC(=O)c3ccccc3Cl)C2SC1 (centres undefined) do in these assays?
NS3 helicase inh: -17; EBNA-1 inhibitor: -3; ZTA counter: 3; ALR inh: 4; core dimer inh: -2; PfM18AAP inh-1: 34*; PfM18AAP inh-2: -7; CTSL1 counter: -1

How did CC(=O)c1cccc(NC(=O)CN2C(=O)NC(C)(c3ccc4c(c3)OCCCO4)C2=O)c1 (centres undefined) do in these assays?
ZTA counter: -2; ALR inh: -6

Results for CCN(CC)CCCCNc1ncc2cc(-c3cc(OC)cc(OC)c3)c(NC(=O)NC(C)(C)C)nc2n1 ?
NS3 helicase inh: -92; EBNA-1 inhibitor: -12; ZTA counter: -13; ALR inh: -12; core dimer inh: -1; PfM18AAP inh-1: 5

Results for O=C(NCC(=O)N1CCN(c2ccccc2O)CC1)c1ccco1 ?
NS3 helicase inh: -2; EBNA-1 inhibitor: -4; ZTA counter: 4; ALR inh: 90*; core dimer inh: 1; PfM18AAP inh-1: 34*; PfM18AAP inh-2: -29; CTSL1 counter: -5

What do the screens show for `CCOC(=O)c1sc(NNC(=O)c2ccc(C)cc2)nc1C`?
NS3 helicase inh: -4; EBNA-1 inhibitor: 4; ZTA counter: -6; core dimer inh: 1; PfM18AAP inh-1: 37*; PfM18AAP inh-2: 8; CTSL1 counter: -1

How did CCOC(=O)N1CCc2c(sc(N)c2C#N)C1 do in these assays?
NS3 helicase inh: 11; EBNA-1 inhibitor: -9; ZTA counter: -5; ALR inh: -11; core dimer inh: -4; PfM18AAP inh-1: 39*; PfM18AAP inh-2: -43; CTSL1 counter: 6

Results for O=C(Nc1ccc(NC(=O)c2ccco2)cc1)c1ccco1 ?
NS3 helicase inh: -4; EBNA-1 inhibitor: -12; ZTA counter: -15; ALR inh: -14; core dimer inh: 0; PfM18AAP inh-1: 0

Results for NS(=O)(=O)c1ccc(NC(=S)NNC(=O)c2ccc(Br)o2)cc1 ?
NS3 helicase inh: -2; EBNA-1 inhibitor: 10; ZTA counter: 1; ALR inh: 95*; core dimer inh: -5; PfM18AAP inh-1: 33*; PfM18AAP inh-2: -2; CTSL1 counter: -1

What do the screens show for `Cc1cc(C)cc(NC(=O)C2CCCN(S(=O)(=O)c3cnc[nH]3)C2)c1` (centres undefined)?
NS3 helicase inh: -7; EBNA-1 inhibitor: 3; ZTA counter: -17; ALR inh: 42; core dimer inh: -3; PfM18AAP inh-1: 5

What do the screens show for `Cc1ccc(S(=O)(=O)N2CCC3(CC2)OCCO3)s1`?
NS3 helicase inh: -4; EBNA-1 inhibitor: -1; ZTA counter: 7; ALR inh: -1; core dimer inh: 13; PfM18AAP inh-1: 3

Results for COc1ccc(O)c(C(=O)C2c3ccccc3C(=O)N2c2ccc(C)cc2)c1 (centres undefined) ?
NS3 helicase inh: 18; EBNA-1 inhibitor: -15; ZTA counter: -2; ALR inh: -6; core dimer inh: 3; PfM18AAP inh-1: 40*; PfM18AAP inh-2: 26; CTSL1 counter: 4

Results for O=C(CN1CCN(c2ccc(F)cc2)CC1)c1ccc(O)cc1O ?
NS3 helicase inh: 16; EBNA-1 inhibitor: -16; ZTA counter: -7; ALR inh: 16; core dimer inh: 2; PfM18AAP inh-1: 18

How did CCN1/C(=C/C(=O)c2ccco2)Sc2ccccc21 do in these assays?
NS3 helicase inh: 7; EBNA-1 inhibitor: 7; ZTA counter: 0; ALR inh: 28; core dimer inh: 1; PfM18AAP inh-1: 46*; PfM18AAP inh-2: -12; CTSL1 counter: 2

What do the screens show for `Cc1ccc(N)c2c1OCCC2=O`?
NS3 helicase inh: 4; EBNA-1 inhibitor: 1; ZTA counter: 13; ALR inh: -13; core dimer inh: 2; PfM18AAP inh-1: 15

What do the screens show for `O=C(Nc1ccccc1)c1c2c(nc3ccccc13)CCCC2`?
NS3 helicase inh: 13; EBNA-1 inhibitor: 10; ZTA counter: 11; ALR inh: -9; core dimer inh: -3; PfM18AAP inh-1: -12

How did Clc1ccccc1-c1csc(Nc2cccnc2)n1 do in these assays?
NS3 helicase inh: 6; EBNA-1 inhibitor: -8; ZTA counter: 5; core dimer inh: 1; PfM18AAP inh-1: 39*; PfM18AAP inh-2: -46; CTSL1 counter: 1

Results for O=C(O)Cc1sc(Nc2ccc(Cl)cc2)nc1-c1cccs1 ?
NS3 helicase inh: 17; PfM18AAP inh-1: 33*; PfM18AAP inh-2: -30; CTSL1 counter: 1

Screening data: PubChem, several laboratories
